Source: PubChem BioAssay (several laboratories)
APJ antag – antagonists of human apelin receptor APJ, primary screen, CHO-K1 cells, beta-arrestin complementation, luminescence | P35414 | inhibition, % at 20 µM | 0.32% of 330,000 active | AID 2521, 2010;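 active means inhibition above about 40% at 20 µM, limit read from the data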;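 further: cells challenged with 10 nM apelin-13 agonist together with compound; plate controls were apelin-13 plus DMSO wells for no effect and DMSO wells lacking apelin-13 for full effect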
m5-HT2A agonist – mouse Htr2a agonists via beta-arrestin recruitment, primary screen, cell-based, luminescence. 0.66% of 360,000 active. CHO-K1 mHTR2A beta-arrestin complementation; percent of 30 µM serotonin response. activation, % at 7.6 µM;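 active means activation above a run cutoff, the mean activation of all tested compounds plus 3 SD, cut at about 14% in these data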;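 further: 0% = plate median of compound wells and 100% = 30 µM serotonin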
Target sequence (P35363 whole entry, looked up): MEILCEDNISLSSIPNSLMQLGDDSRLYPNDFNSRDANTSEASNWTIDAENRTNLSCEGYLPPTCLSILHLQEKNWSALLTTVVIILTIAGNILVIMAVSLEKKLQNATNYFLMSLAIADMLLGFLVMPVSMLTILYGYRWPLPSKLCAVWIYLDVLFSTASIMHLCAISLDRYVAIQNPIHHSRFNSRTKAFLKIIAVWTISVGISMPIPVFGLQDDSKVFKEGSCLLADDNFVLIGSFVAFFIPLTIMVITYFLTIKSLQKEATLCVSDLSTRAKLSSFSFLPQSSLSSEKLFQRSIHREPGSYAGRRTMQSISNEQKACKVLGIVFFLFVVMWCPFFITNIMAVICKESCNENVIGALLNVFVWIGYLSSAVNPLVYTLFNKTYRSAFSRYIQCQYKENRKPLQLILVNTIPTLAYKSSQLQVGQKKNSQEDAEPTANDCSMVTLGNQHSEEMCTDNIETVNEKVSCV
EBI2 block – EBI2 receptor antagonists, beta-arrestin recruitment, primary screen, cell-based, luminescence, 7a,25-OHC stimulation, uHTS; 0.81% of 360,000 active; 7a,25-OHC stimulated; inhibition, % at 5 µM; AID 651636, 2012; in the data active means inhibition above about 38%;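 further: enzyme fragment complementation signal reports receptor beta-arrestin coupling in cells; 0% = agonist plus DMSO wells and 100% = wells without agonist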
CCR6 antagonist – CCR6 receptor antagonists, primary screen, cell-based, CHO-K1, luminescence, beta-arrestin, uHTS; CHO-K1 CCR6 PathHunter beta-arrestin, CCL20-stimulated; inhibition, % at 20 µM; 0.49% of 340,000 active; AID 493098, 2011;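 active means compounds whose inhibition of the agonist-driven luminescence signal at 20 µM reaches about 50%, limit read from the data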;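 further: cells stimulated with CCL20 at 14 nM final; plate controls were DMSO with CCL20 for no effect and DMSO without agonist for full effect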
APJ agonist – agonists of human apelin receptor APJ, primary screen, CHO-K1 cells, PathHunter beta-arrestin, luminescence. P35414. 0% DMSO wells, 100% apelin. activation, % at 20 µM. 0.11% of 330,000 active;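 active means activation more than six SD over the plate average, tested at 20 µM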;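 further: 0% = DMSO alone and 100% = apelin-13 at 10 nM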
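Test system: CHO-K1 APJ beta-arrestin complementation cell line | Compound: Single test compound dose, 20 µM final, 1% DMSO | Incubation: Compound 90 min 25 °C, reagent 1 h | Measured by: beta-gal luminescence | Read-out basis: APJ–arrestin association signal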
CXCR6 inh – CXCR6 receptor inhibitors, primary screen, cell-based, beta-arrestin, luminescence, CHO-K1 PathHunter, 1536-well; C-X-C chemokine receptor type 6 (Homo sapiens), O00574; inhibition, % at 20 µM; AID 602244, 2012; 0.36% of 360,000 active; in the data active means inhibition above about 34%, passing the limit was not always enough;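 further: antagonist mode with CXCL16 agonist at 10 nM final; 0% = 10 nM CXCL16 with DMSO and 100% = unstimulated wells without agonist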
* = called active by the depositor. Sampled rows, rich in hits. Any-hit rate of the full collection: about 2.1%.

Screening Cc1nn(Cc2c(F)c(F)c(F)c(F)c2F)c(C)c1NC(=O)c1ccc(COc2cc(Cl)ccc2Cl)cc1 returned APJ antag 4, m5-HT2A agonist -1, EBI2 block 51*, CCR6 antagonist -12, APJ agonist -4 and CXCR6 inh 0.
`O=S(=O)(NCc1cccnc1)c1ccc2c(c1)OCCO2` gave APJ antag -1, m5-HT2A agonist 1, EBI2 block 4, CCR6 antagonist -3, APJ agonist 0 and CXCR6 inh -2.
O=C(COC(=O)C1CCN(c2ccc(C(F)(F)F)cn2)CC1)NCCc1ccccc1 was read as APJ antag 6, m5-HT2A agonist 3, EBI2 block -6, CCR6 antagonist -1, APJ agonist -5 and CXCR6 inh -1.
`COc1ccc(CNC(=O)COC(=O)c2n[nH]c3ccccc23)cc1` gave APJ antag -9, m5-HT2A agonist 0, EBI2 block -2, CCR6 antagonist -14, APJ agonist -3 and CXCR6 inh -10.
For CCC(=O)NC(=S)Nc1ccc(NC(=O)c2ccc(OC)cc2)cc1 the results were APJ antag -27, m5-HT2A agonist 1, EBI2 block -2, CCR6 antagonist -6, APJ agonist -3 and CXCR6 inh -8.
For Cc1cc(C)nc(N/N=C/c2cc(Br)ccc2O)n1 the results were APJ antag 3, m5-HT2A agonist -25, EBI2 block 1, CCR6 antagonist 44, APJ agonist -3 and CXCR6 inh 44*.
For O=C(NCCC1=CCCCC1)C1CC(=O)N(C2CCCCC2)C1 (stereo not given) the results were APJ antag 18, m5-HT2A agonist -3, EBI2 block -10, CCR6 antagonist -6, APJ agonist -2 and CXCR6 inh 2.
`O=C1C=CC(=O)N1c1ccc(-c2nc3ccccc3o2)cc1` gave m5-HT2A agonist 4, EBI2 block -2 and CXCR6 inh 60*.
`Cc1ccc(CNC(=O)c2ccc(Cn3cc(-c4ccc(C)cc4)nc3-c3ccncc3)cc2)cc1` gave APJ antag -3, m5-HT2A agonist -6, EBI2 block 71*, CCR6 antagonist 4, APJ agonist 2 and CXCR6 inh -3.
Screening CC(=O)Nc1ccc(NC(=O)c2nc(S(=O)(=O)Cc3cccc(C)c3)ncc2Cl)cc1 returned APJ antag 1, m5-HT2A agonist -2, EBI2 block 12, CCR6 antagonist 58*, APJ agonist 10 and CXCR6 inh 47*.
For N#C/C(=C/c1ccc(N2CCCCCC2)o1)c1ccc(Cl)cc1 the results were APJ antag 31, m5-HT2A agonist 0, EBI2 block 42*, CCR6 antagonist 42, APJ agonist -1 and CXCR6 inh 24.
CCOC(=O)C1=C(Nc2ccccc2)OCC1=O was read as APJ antag 18, m5-HT2A agonist 2, EBI2 block -10, CCR6 antagonist 7, APJ agonist 0 and CXCR6 inh -12.
`CCOC(=O)C1=NN(C(=O)c2ccc(C)cc2)C(O)(c2ccc(Cl)cc2)C1` (stereo not given) gave APJ antag -1, m5-HT2A agonist -6, EBI2 block 15, CCR6 antagonist 6, APJ agonist -1 and CXCR6 inh 15.
`O=C(CCS(=O)(=O)c1cc(Br)cc2c1N(C(=O)C1CC1)CC2)NCC1CCCO1` (stereo not given) gave APJ antag -13, m5-HT2A agonist -4, EBI2 block -3, CCR6 antagonist -10, APJ agonist 0 and CXCR6 inh -12.
`COc1cccc(C(C)(O)c2nc(-c3ccc(OC)c(OC)c3)cs2)c1` (stereo not given) gave m5-HT2A agonist 9, EBI2 block 2 and CXCR6 inh 2.
Screening Cc1ccc(N(CN2C(=O)NC(C)(C)C2=O)CN2C(=O)NC(C)(C)C2=O)cc1 returned APJ antag -4, m5-HT2A agonist 1, EBI2 block -9, CCR6 antagonist -10, APJ agonist 0 and CXCR6 inh 4.
For CN(C)S(=O)(=O)c1ccc(C(=O)Nc2nc(-c3cccs3)cs2)cc1 the results were APJ antag 1, m5-HT2A agonist 1, EBI2 block 77*, CCR6 antagonist 10, APJ agonist 0 and CXCR6 inh 2.
For FC(F)(F)C1=Nc2cccc3cccc(c23)N1 the results were APJ antag -41, m5-HT2A agonist -2, EBI2 block -5, CCR6 antagonist 80*, APJ agonist 12 and CXCR6 inh 62*.
CN(C)c1ccc(C=c2c3ccccc3n3c2c2c([n+]3C)CCCC2)cc1 was read as m5-HT2A agonist -1, EBI2 block -11, CCR6 antagonist 47 and CXCR6 inh 45*.
`CCC(=O)c1c[nH]c(C(=O)NCCc2ccccn2)c1` gave APJ antag 8, m5-HT2A agonist 0, EBI2 block -2, CCR6 antagonist -9, APJ agonist -1 and CXCR6 inh 7.
Screening O=C(CSc1nnc2c(n1)[nH]c1ccccc12)NCc1ccccc1F returned APJ antag 8, m5-HT2A agonist 15*, EBI2 block 3, CCR6 antagonist -5, APJ agonist -3 and CXCR6 inh -4.
`CC(=O)N(C1=C(Cl)C(=O)c2ccccc2C1=O)C1CCCCC1` gave APJ antag -10, m5-HT2A agonist 0, EBI2 block 8, CCR6 antagonist 115*, APJ agonist 8 and CXCR6 inh 40*.
COc1cccc(C(=O)Nc2ccc3ccccc3c2)c1 was read as APJ antag 7, m5-HT2A agonist 4, EBI2 block 13, CCR6 antagonist 3, APJ agonist 2 and CXCR6 inh -6.
`CCN(CC)c1ccc(C(=C2C=CC(=[N+](CC)CC)C=C2)c2ccccc2)cc1` gave m5-HT2A agonist -4, EBI2 block 32, CCR6 antagonist 117* and CXCR6 inh 103*.
For C/C(=N\Nc1cc(-c2ccccc2)nc(-c2ccccc2)n1)c1ccc(O)c(C)c1 the results were APJ antag -12, m5-HT2A agonist 0, EBI2 block 51*, CCR6 antagonist -13, APJ agonist 1 and CXCR6 inh 18.
Screening COc1cc(/C=N/N=C2/C(=O)Nc3ccccc32)cc(OC)c1O returned APJ antag 34, m5-HT2A agonist 0, EBI2 block -26, CCR6 antagonist 61*, APJ agonist -6 and CXCR6 inh 9.
